A short description of series [1]: Intrinsic clearance in human liver microsomes. The class given is ADME, Microsome. On the technique in general: Microsomes from liver hold many membrane-bound enzymes, among them those of drug oxidation.
The subject of series [2] is human MDR. The series is described as follows: Apparent permeability across apical to basolateral side in dog MDCK cells expressing human MDR. The class given is ADME, cell-based, Canis lupus familiaris. The conditions noted are these: MDCK-MDR1.
Series [3] deals with Mus musculus. Kind of series: Antipsychotic activity in CD1 mouse assessed as increase in brain cGMP levels at 32 mg/kg, sc measured after 60 mins post dosing relative to control. The series is classed as functional. The conditions noted are these: route subcutaneous.
Series [4] concerns the target T1, cAMP and cAMP-inhibited cGMP 3',5'-cyclic phosphodiesterase 10A (Rattus norvegicus, UniProt Q9QYJ6).
T1 sequence (Q9QYJ6 whole entry): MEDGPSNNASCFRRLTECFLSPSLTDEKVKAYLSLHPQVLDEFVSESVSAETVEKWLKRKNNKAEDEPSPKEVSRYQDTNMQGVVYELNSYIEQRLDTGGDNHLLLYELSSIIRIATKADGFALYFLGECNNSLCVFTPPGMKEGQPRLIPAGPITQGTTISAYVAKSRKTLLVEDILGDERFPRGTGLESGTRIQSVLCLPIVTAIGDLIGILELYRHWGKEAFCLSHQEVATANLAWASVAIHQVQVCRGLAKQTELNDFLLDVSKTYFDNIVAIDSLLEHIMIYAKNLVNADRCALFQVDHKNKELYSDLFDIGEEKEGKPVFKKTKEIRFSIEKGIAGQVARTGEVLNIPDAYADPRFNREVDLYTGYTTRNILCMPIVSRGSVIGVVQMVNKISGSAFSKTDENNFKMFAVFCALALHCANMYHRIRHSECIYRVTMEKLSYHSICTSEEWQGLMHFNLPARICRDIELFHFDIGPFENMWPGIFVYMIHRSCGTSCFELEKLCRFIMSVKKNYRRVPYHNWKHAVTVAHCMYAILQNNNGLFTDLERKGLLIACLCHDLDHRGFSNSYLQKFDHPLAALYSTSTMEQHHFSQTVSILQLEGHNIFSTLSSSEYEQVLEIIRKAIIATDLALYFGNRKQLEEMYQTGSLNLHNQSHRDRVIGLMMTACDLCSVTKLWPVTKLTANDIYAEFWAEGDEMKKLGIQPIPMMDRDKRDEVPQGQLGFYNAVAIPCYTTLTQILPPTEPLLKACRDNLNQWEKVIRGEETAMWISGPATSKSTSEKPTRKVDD
The series is described as follows: Inhibition of recombinant rat PDE10A expressed in Sf9 cells using [3H]cAMP after 30 mins by scintillation proximity assay. The essentials:
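Full-length rat PDE10A clone expressed in Sf9 cells; enzyme extracted in Tris/benzamidine/EDTA/sucrose/PMSF lysis buffer, pH 7.5. 30 min at room temperature, stopped with SPA beads, counted after 10–12 h.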
In general terms: Scintillation proximity formats need no separation of bound from free tracer.

The subject of series [5] is Mus musculus. Kind of series: Antipsychotic activity in CD1 mouse assessed as increase in brain cGMP levels at 5.6 mg/kg, sc measured after 60 mins post dosing relative to control. The class given is functional. The conditions noted are these: route subcutaneous.
Series [6] can be described thus: Selectivity ratio of IC50 for PDE3A to IC50 for rat PDE10A.
The target of series [7] is T2, cGMP-inhibited 3',5'-cyclic phosphodiesterase 3A (Homo sapiens, UniProt Q14432). The series is described as follows: Inhibition of PDE3A.
T2 sequence (Q14432 whole entry): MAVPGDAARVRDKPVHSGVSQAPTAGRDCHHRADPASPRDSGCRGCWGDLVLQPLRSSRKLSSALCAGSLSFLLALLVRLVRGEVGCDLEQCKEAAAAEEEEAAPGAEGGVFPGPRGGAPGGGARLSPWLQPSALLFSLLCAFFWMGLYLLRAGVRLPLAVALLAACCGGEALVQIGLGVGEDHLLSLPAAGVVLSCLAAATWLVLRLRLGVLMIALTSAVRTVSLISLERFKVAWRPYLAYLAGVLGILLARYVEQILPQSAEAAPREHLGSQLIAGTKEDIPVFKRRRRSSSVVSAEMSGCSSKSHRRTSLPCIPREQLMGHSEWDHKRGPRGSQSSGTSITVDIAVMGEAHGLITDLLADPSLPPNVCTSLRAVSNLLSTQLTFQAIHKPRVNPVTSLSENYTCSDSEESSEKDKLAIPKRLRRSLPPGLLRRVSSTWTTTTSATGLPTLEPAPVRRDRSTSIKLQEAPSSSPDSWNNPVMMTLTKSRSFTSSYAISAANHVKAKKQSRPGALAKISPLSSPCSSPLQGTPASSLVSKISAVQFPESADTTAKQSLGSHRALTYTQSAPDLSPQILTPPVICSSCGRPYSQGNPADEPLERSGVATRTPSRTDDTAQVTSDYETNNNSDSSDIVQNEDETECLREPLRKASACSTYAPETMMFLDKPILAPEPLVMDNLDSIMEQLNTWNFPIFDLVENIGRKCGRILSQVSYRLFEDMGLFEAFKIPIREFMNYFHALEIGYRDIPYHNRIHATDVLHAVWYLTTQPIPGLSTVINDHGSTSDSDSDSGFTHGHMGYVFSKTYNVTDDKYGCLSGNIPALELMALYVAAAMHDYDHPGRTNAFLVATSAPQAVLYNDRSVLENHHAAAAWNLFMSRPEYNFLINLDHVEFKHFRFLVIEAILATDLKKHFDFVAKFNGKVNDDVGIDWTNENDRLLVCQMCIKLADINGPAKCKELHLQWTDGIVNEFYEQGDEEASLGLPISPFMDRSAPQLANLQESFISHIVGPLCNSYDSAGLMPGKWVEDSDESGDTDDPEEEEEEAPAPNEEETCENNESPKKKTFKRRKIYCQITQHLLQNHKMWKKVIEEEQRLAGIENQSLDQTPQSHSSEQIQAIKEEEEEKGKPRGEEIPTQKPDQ
Series [8] concerns human MDR. The series is described as follows: Efflux ratio of permeability from basolateral to apical side over apical to basolateral side in dog MDCK cells expressing human MDR. The class given is ADME, cell-based, Canis lupus familiaris. The conditions noted are these: MDCK-MDR1.
Series [9] in a line: Selectivity ratio IC50 for PDE4D to IC50 for rat PDE10A.
Series [10] can be described thus: Selectivity ratio IC50 for PDE2A to IC50 for rat PDE10A.
Series [11] in a line: Selectivity ratio IC50 for PDE5A to IC50 for rat PDE10A.
Series [12] can be described thus: Selectivity ratio IC50 for PDE6A to IC50 for rat PDE10A.
Series [13] can be described thus: Selectivity ratio IC50 for PDE1A to IC50 for rat PDE10A.
Series [14] in a line: Selectivity ratio IC50 for PDE7A to IC50 for rat PDE10A.
Series [15] can be described thus: Selectivity ratio IC50 for PDE8A to IC50 for rat PDE10A.
Series [16] is described as follows: Selectivity ratio IC50 for PDE9A to IC50 for rat PDE10A.
The nature of series [17]: Selectivity ratio IC50 for PDE11A to IC50 for rat PDE10A.
Series [18] has as its target T2, cGMP-inhibited 3',5'-cyclic phosphodiesterase 3A. Kind of series: Inhibition of PDE3A at 1 uM.
Series [19] relates to Mus musculus. Kind of series: Antipsychotic activity in CD1 mouse assessed as increase in brain cGMP levels at 32 mg/kg, sc measured after 15 mins post dosing relative to control. The series is classed as functional. The conditions noted are these: route subcutaneous.
For series [20], the system named is Mus musculus. The series is described as follows: Antipsychotic activity in CD1 mouse assessed as increase in brain cGMP levels at 32 mg/kg, sc measured after 30 mins post dosing relative to control. The series is classed as functional. The conditions noted are these: route subcutaneous.
Series [21] in a line: Intrinsic clearance in rat liver microsomes. The series is classed as ADME, Microsome.
In series [22] the test system is Mus musculus. Kind of series: Antipsychotic activity in CD1 mouse assessed as increase in striatal cGMP levels at 5.6 mg/kg, sc measured after 60 mins. The class given is functional, organism-based. Also noted: dose 5.6 mg/kg.
Series [23] concerns Mus musculus. Kind of series: Antipsychotic activity in sc dosed PDE10A-positive DBA1LAC/J mouse assessed as inhibition of conditioned avoidance response administered 30 mins prior testing. The class given is functional.
The test system of series [24] is Mus musculus. The series is described as follows: Antipsychotic activity in sc dosed PDE10A-knock out DBA1LAC/J mouse assessed as inhibition of conditioned avoidance response administered 30 mins prior testing. The series is classed as functional.

From ChEMBL document CHEMBL1817636, “Use of structure-based design to discover a potent, selective, in vivo active phosphodiesterase 10A inhibitor lead series for the treatment of schizophrenia” (J Med Chem, 2011) come the findings set out here.

Each structure is given as a SMILES string. Active and inactive are the calls of the source. The rule behind the calls is not given here.

As to `COc1cc2ncnc(N(C)C)c2cc1OCCc1ccc2ccccc2n1`, the CLint scaled in [1] stood at 10.7 L/h/kg. Besides, the Papp A→B in series [2] worked out at 190 nm/s. For the same compound, the Activity in series [3] was 268%; in series [5] it was 34%. Further, in series [4], the IC50 is 0.014 µM.

With `COc1cc2ncnc(N3CCCC(c4ccccc4)C3)c2cc1OC` (stereo not drawn) [listing 1 of 2 here], in series [6], the Ratio IC50 is less than 0.1.

In the case of `COc1cc2ncnc(N3CCCC(c4ccccc4)C3)c2cc1OC` (stereo not drawn) [listing 2 of 2 here], the CLint scaled in [1] was 0.78 L/h/kg. This compound gave an IC50 in [7] of 0.0085 µM. Further, the efflux ratio in series [8] turned out to be 0.7.

As for `COc1cc2ncnc(N3CCCC(c4ccccc4)C3)c2cc1OCCc1ccc2ccccc2n1` (stereo not drawn), the Ratio IC50 in series [9], in [10], in series [11], in series [12], in series [13] and in series [14] was more than 100 each time. Moreover, the Ratio IC50 in series [6], in series [15], in [16] and in series [17] was more than 100 throughout. This compound displayed a CLint scaled in series [1] of more than 1.14 L/h/kg. Further, the efflux ratio in series [8] is more than 10.

For `COc1cc2ncnc(N3CCCC(c4ccccc4)C3)c2cc1OCc1ccc2ccccc2n1` (stereo not drawn), the IC50 in series [4] was more than 3.2 µM.

Consider `COc1cc2ncnc(N3CCCC(c4ccccc4)C3)c2cc1OC` (racemic), for which, in [4], the IC50 was determined as 0.146 µM.

The compound `COc1cc2ncnc(N3CCCC(c4ccccc4)C3)c2cc1OCCCc1nc2ccccc2n1C` (stereo not drawn) displayed an inhibition in [18] of 11%. In addition, the IC50 in series [4] was determined as 0.01 µM.

For `COc1cc2ncnc(N3CCCC(c4ccccc4)C3)c2cc1OCCc1cccnc1` (stereo not drawn), the IC50 in [4] was 2.34 µM.

`COc1cc2ncnc(N3CCCC(c4ccccc4)C3)c2cc1OCc1ccncc1` (stereo not drawn): the IC50 in series [4] was more than 3.2 µM.

In series [1], `COc1cc2ncn(C)c(=O)c2cc1OCCc1ccc2ccccc2n1` returned a CLint scaled of 5.58 L/h/kg. The Papp A→B in series [2] was 180 nm/s. Further, the figures for the Activity in series [19] and in series [20] were 129% and 79%, respectively. In addition, the IC50 in series [4] was 0.012 µM.

For `COc1cc2ncnc(N3CCCC(c4ccccc4)C3)c2cc1OCCc1ccncc1` (stereo not drawn), the IC50 in series [4] was more than 3.2 µM.

As for `COc1cc2ncnc(N3CCCC(c4ccccc4)C3)c2cc1OCCc1ccccn1` (stereo not drawn), the inhibition in [18] stood at 32%.

Regarding `COc1cc2ncnc(N3CCCC(c4ccccc4)C3)c2cc1OCCc1ccccn1` (racemic), the Ratio IC50 in series [6] was more than 5.

`COc1cc2cncnc2cc1OCCc1ccc2ccccc2n1`: the values for the CLint scaled in [1] and in series [21] were less than 0.42 L/h/kg and 11 L/h/kg, respectively. The outcome in [22] was inactive. In series [18], this compound showed an inhibition of 51%. Moreover, the Papp A→B in [2] was determined as 30 nm/s.

As for `COc1cc2ncnc(-c3cccnc3)c2cc1OCCc1ccc2ccccc2n1`, the CLint scaled in [1] is less than 0.48 L/h/kg. Moreover, the Papp A→B in series [2] worked out at 4 nm/s. The ED50 is 3.18 mg/kg in series [23] and more than 5.8 mg/kg in series [24]. For the same compound, in series [4], the IC50 was found to be 0.005 µM. Further, in series [5], the Activity worked out at 79%.

With `c1ccc2nc(CCOc3ccc4ccncc4c3)ccc2c1`, the IC50 in series [4] was found to be 0.809 µM.

With `CCCOc1cc2c(N3CCCC(c4ccccc4)C3)ncnc2cc1OC` (stereo not drawn), the Ratio IC50 in [6] is less than 0.1. Also, the IC50 came out at 0.098 µM in [7] and 1.04 µM in series [4].

As for `COc1cc2ncnc(N3CCCC(c4ccccc4)C3)c2cc1OCc1ccccn1` (stereo not drawn), the IC50 in series [4] was more than 3.2 µM.

Consider `COc1cc2ncnc(N3CCCC(c4ccccc4)C3)c2cc1OCc1cccnc1` (stereo not drawn), for which the IC50 in series [4] was more than 3.2 µM.

Consider `COc1cc2ncnc(N3CCCC(c4ccccc4)C3)c2cc1OCCc1ccccc1` (stereo not drawn), for which the IC50 in [4] stood at 1.66 µM.

The term CLint scaled denotes the capacity of the preparation to metabolise the compound, expressed as a volume cleared per time. The term Papp A→B denotes the apparent permeability from the apical to the basolateral side of a cell layer. What is called IC50 is the midpoint of a concentration-inhibition curve. The term efflux ratio denotes the permeability from basolateral to apical divided by that in the opposite direction, in the common usage. The term inhibition denotes how much of the control response was suppressed. A high value points to a strong effect. The ED50 is the dose at which the effect has come halfway, by size or by number of responders.
